Reference: ChEMBL document CHEMBL1152279 (J Med Chem, 2008)

Experiments:
Histamine H2 receptor = Histamine H2 receptor (Cavia porcellus, UniProt P47747); assay: Antagonist activity at histamine H2 receptor in guinea pig spontaneously beating right atrium assessed as inhibition of histamine-induced positive chronotropic activity; format: functional, tissue-based, Cardiac atrium
[1] = target: Histamine H2 receptor (Cavia porcellus) (UniProt P47747); assay: Antagonist activity at histamine H2 receptor in guinea pig spontaneously beating right atrium assessed as positive chronotropic activity at 58 uM relative to histamine; format: functional, tissue-based; settings: Cardiac atrium
Sequence of Histamine H2 receptor (Cavia porcellus) (P47747 whole entry): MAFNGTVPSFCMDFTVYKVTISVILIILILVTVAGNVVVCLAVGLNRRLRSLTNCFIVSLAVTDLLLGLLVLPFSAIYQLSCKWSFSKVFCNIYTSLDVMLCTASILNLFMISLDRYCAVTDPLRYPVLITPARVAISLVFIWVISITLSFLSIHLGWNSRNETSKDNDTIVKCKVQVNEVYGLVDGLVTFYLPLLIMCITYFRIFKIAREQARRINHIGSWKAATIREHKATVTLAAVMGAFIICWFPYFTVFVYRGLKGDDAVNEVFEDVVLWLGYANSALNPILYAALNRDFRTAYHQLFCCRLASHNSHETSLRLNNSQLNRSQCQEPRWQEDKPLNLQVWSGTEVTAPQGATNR

[2] = target: Histamine H2 receptor (Cavia porcellus) (UniProt P47747); assay: Antagonist activity at histamine H2 receptor in guinea pig spontaneously beating right atrium assessed as histamine Emax at 58 uM; format: functional, tissue-based; settings: Cardiac atrium
[3] = target: Histamine H1 receptor (Homo sapiens) (UniProt P35367); assay: Antagonist activity at histamine H1 receptor in human U373 MG cells assessed as inhibition of histamine-induced intracellular calcium level preincubated for 15 mins prior to histamine challenge; format: functional, cell-based; settings: U-373MG ATCC
Sequence of Histamine H1 receptor (Homo sapiens) (P35367 whole entry): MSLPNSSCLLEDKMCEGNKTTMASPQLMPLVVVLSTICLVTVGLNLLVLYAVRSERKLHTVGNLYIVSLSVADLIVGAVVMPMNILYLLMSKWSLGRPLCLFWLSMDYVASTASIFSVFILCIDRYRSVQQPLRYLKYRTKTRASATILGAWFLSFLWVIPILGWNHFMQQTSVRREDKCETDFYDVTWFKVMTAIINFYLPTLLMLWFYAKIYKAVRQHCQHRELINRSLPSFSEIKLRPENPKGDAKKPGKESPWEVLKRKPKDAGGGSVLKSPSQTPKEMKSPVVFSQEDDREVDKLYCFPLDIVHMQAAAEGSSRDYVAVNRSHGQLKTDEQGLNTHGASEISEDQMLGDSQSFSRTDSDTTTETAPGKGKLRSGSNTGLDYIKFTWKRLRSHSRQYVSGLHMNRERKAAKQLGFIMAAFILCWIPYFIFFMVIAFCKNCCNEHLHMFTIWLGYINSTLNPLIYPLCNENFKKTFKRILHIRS
Procedure, shortened: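 U373-MG human cells expressing H1R, calcium assay. […] KB was derived from IC50 by the Cheng-Prusoff equation. Values are the mean of two experiments.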

[4] = Dissociation constant, pKa of the compound; format: physicochemical

Sequence of Histamine H2 receptor (P47747 whole entry): as the sequence (P47747 whole entry) above

Molecule `CC(CCN=C(N)NC(=O)CCc1cnc[nH]1)c1ccccc1` (stereo not given) has a pA2 (Histamine H2 receptor) of 5.19.

Work on `CC(CCNC(=N)NC(=O)CCc1c[nH]cn1)c1ccccc1` (stereo not given) yielded an Emax [1] of 7%, an Emax [2] of 45% and a Kb [3] of 9.3 µM.

With `N=C(N)N` [GUANIDINE] the pKa [4] was 12.5.
